Article PMC10258837 (Journal of the American Chemical Society, 2021)

Legend:
AnpI = AnpI substrate test; type: biochemical, Streptomyces lavendulae subsp. lavendulae strain NRRL B-2775; settings: free (not T domain-bound) substrate
Mur27 = assay: amino acid-dependent ATP-PPi exchange, Mur27; type: biochemical, Streptomyces sp. NRRL 30471; settings: amino acid-dependent ATP-PPi exchange assay; MBP fusion
AnpE orthologs [1] = assay: amino acid-dependent ATP-PPi exchange, AnpE orthologs; type: biochemical; settings: amino acid-dependent ATP-PPi exchange assay
AnpF orthologs = assay: amino acid-dependent ATP-PPi exchange, AnpF orthologs; type: biochemical; settings: amino acid-dependent ATP-PPi exchange assay
Mur15 [2] = biological target: T1, Mur15 (Streptomyces sp. NRRL 30471, UniProt F2WUC7); assay: Mur15 substrate scope; type: biochemical; settings: for Mur15-catalyzed hydroxylation (substrate conversion): Fe2+, αKG and O2, LC-MS; for Mur15-catalyzed hydroxylation of free amino acid: LC-MS with authentic hydroxylated standards
Summary of the method: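 Mur15 incubated with Fe2+, αKG and O2 plus either a muraymycin substrate purified from Streptomyces sp. NRRL 30475 or a synthetic deaminoribose analogue. Reactions analysed by HPLC against a control without enzyme. Product identity checked by co-injection with authentic hydroxylated standard.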

AnpE orthologs [3] = assay: covalent modification by phosphor imaging, AnpE orthologs; type: biochemical; settings: 14C-labelled amino acid
M. smegmatis = assay: anti-M. smegmatis activity; type: cell-based; settings: 8 compared with 3; Table S3
E. coli = assay: anti-E. coli activity; type: cell-based; settings: 8 compared with 3; E. coli strain not stated; Table S3
any NRPS = settings: [14C]NaHCO3; Figure S10
Mur21 [4] = assay: amino acid-dependent ATP-PPi exchange, Mur21; type: biochemical, Streptomyces sp. NRRL 30471; settings: amino acid-dependent ATP-PPi exchange assay; MBP fusion
Mur21 [5] = assay: T domain loading by SDS-PAGE with phosphor imaging, Mur21; type: biochemical, Streptomyces sp. NRRL 30471; settings: 14C-labelled amino acid, MBP fusion
SlAnpD(AT) = assay: amino acid-dependent ATP-PPi exchange, SlAnpD; type: biochemical, Streptomyces lavendulae subsp. lavendulae strain NRRL B-2775; settings: amino acid-dependent ATP-PPi exchange assay; truncated, lacking the C domain
VioC = VioC hydroxylation; type: biochemical, Streptomyces sp. strain ATCC11861; settings: free L-Arg; experimental control
Mur16 = settings: cited from earlier work
SadA = settings: cited from earlier work
Mur14 = assay: T domain loading by SDS-PAGE with phosphor imaging, Mur14; type: biochemical, Streptomyces sp. NRRL 30471; settings: 14C-labelled amino acid; Mur27 with Mur14
AnpF = assay: covalent modification by phosphor imaging, AnpF; type: biochemical; settings: 14C-labelled amino acid
Mur12 = assay: T domain loading by SDS-PAGE with phosphor imaging, Mur12; type: biochemical, Streptomyces sp. NRRL 30471; settings: 14C-labelled amino acid, CoA and Sfp
holo-SlAnpD(AT) = assay: covalent modification by phosphor imaging, holo-SlAnpD; type: biochemical, Streptomyces lavendulae subsp. lavendulae strain NRRL B-2775; settings: 14C-labelled amino acid; phosphor imaging of gels
Mur15 [6] = biological target: T1, Mur15; assay: Mur15 single-substrate kinetic analysis and turnover; type: biochemical; settings: for Km / kcat: single-substrate kinetic analysis with saturating αKG, Michaelis-Menten
Summary of the method: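 Mur15 reaction with Fe2+, αKG and O2 as cofactor and cosubstrates. The native muraymycin substrate, purified from Streptomyces sp. NRRL 30475, is varied for single-substrate kinetics.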

α-MAPI [compound 9]
conversion by AnpI (AnpI): Neither, however, were converted to a product

CC(C)[C@H](N)C(=O)O [L-Val]
A domain activation of amino acid by Mur27 (Mur27): relatively low activity yet with modest specificity | A domain activation by AnpE orthologs (AnpE orthologs [1]): very low activity | A domain activation by AnpF orthologs (AnpF orthologs): slight preference

N[C@@H](Cc1c[nH]cn1)C(=O)O [L-His]
A domain activation by AnpF orthologs (AnpF orthologs): slight preference

CC[C@H](C)[C@H](N)C(=O)O [L-Ile]
A domain activation by AnpE orthologs (AnpE orthologs [1]): very low activity | A domain activation by AnpF orthologs (AnpF orthologs): slight preference

CO[C@H]1[C@H](O[C@H]([C@H]2O[C@@H](n3ccc(=O)[nH]c3=O)[C@H](O)[C@@H]2O)[C@H](NCCCNC(=O)[C@@H](NC(=O)[C@@H](NC(=O)N[C@H](C(=O)O)C(C)C)[C@@H]2CCN=C(N)N2)[C@@H](OC(=O)CCCCCCCCCCCCN(O)C(=N)N)C(C)C)C(=O)O)O[C@H](CN)[C@H]1O [muraymycin A1]
Mur15-catalyzed hydroxylation (substrate conversion) (Mur15 [2]): mass consistent with a mono-hydroxylated product

N[C@@H](CS)C(=O)O [L-Cys]
A domain activation by AnpF orthologs (AnpF orthologs): slight preference

L-[^14C]Phe
covalent modification of AnpE orthologs (AnpE orthologs [3]): covalent modification of the AnpE orthologs was detected

CO[C@H]1[C@H](O[C@H]([C@H]2O[C@@H](n3ccc(=O)[nH]c3=O)[C@H](O)[C@@H]2O)[C@H](NCCCNC(=O)[C@@H](NC(=O)[C@@H](NC(=O)N[C@H](C(=O)O)C(C)C)[C@@H]2CCN=C(N)N2)[C@@H](O)C(C)C)C(=O)O)O[C@H](CN)[C@H]1O [compound 8, muraymycin C1]
Mur15-catalyzed hydroxylation (substrate conversion) (Mur15 [2]): remained unchanged | effect of conversion of 3 to 8 on anti-M. smegmatis activity (M. smegmatis): minimal effect | effect of conversion of 3 to 8 on E. coli activity (E. coli): minimal effect

CC(C)C[C@H](NC(=O)[C@@H](NC(=O)N[C@H](C(=O)O)C(C)C)[C@@H]1CCN=C(N)N1)C(=O)NCCCN[C@H](C(=O)O)[C@H](O[C@@H]1O[C@H](CN)[C@@H](O)[C@H]1O)[C@H]1O[C@@H](n2ccc(=O)[nH]c2=O)[C@H](O)[C@@H]1O [compound 4, muraymycin D2]
Mur15-catalyzed hydroxylation (substrate conversion) (Mur15 [2]): mono-hydroxylated

O=[14C]([O-])O.[Na+] [[^14C]NaHCO3]
radiolabelling of NRPS (any NRPS): inability to radiolabel any NRPS

N[C@@H](Cc1ccccc1)C(=O)O [L-Phe]
A domain activation by AnpF orthologs (AnpF orthologs): slight preference

CC(C)C[C@H](N)C(=O)O [L-Leu]
Mur15-catalyzed hydroxylation of free amino acid (Mur15 [2]): no peaks corresponding to a hydroxylated product were detected | A domain activation of amino acid by Mur21 (Mur21 [4]): preferential activity | A domain activation by AnpE orthologs (AnpE orthologs [1]): highest activity | A domain activation by AnpF orthologs (AnpF orthologs): slight preference

L-[^14C]Leu
self-loading of Mur21 (Mur21 [5]): not observed

N=C(N)NCCC[C@H](N)C(=O)O [L-Arg]
Mur15-catalyzed hydroxylation of free amino acid (Mur15 [2]): no peaks corresponding to a hydroxylated product were detected | A domain specificity of SlAnpD(AT) (SlAnpD(AT)): high specificity | conversion by AnpI (AnpI): 1 was not detected | hydroxylation by VioC (VioC): shown to hydroxylate free L-Arg | hydroxylation by Mur16 (Mur16): did not hydroxylate L-Arg

CC(C)[C@H](O)[C@H](N)C(=O)O [(2S,3S)-2, (2S,3S)-β-OH-Leu]
A domain activation of amino acid by Mur21 (Mur21 [4]): inactive

CC(C)C[C@H](NC(=O)CCC(=O)O)C(=O)O [N-succinyl-L-Leu]
conversion by SadA to hydroxylated product (SadA): hydroxylated product with (2S,3R)-stereochemical configuration

L-[^14C]Val
loading of Mur14 (Mur14): not observed | covalent modification of AnpF (AnpF): Covalent modification of AnpF was observed

L-[^14C]Arg
loading of Mur12 T domain (Mur12): A faint band corresponding to the molecular weight of Mur12 was detected | covalent modification of holo-SlAnpD(AT) (holo-SlAnpD(AT)): covalently modified

CO[C@H]1[C@H](O[C@H]([C@H]2O[C@@H](n3ccc(=O)[nH]c3=O)[C@H](O)[C@@H]2O)[C@H](NCCCNC(=O)[C@@H](NC(=O)[C@@H](NC(=O)N[C@H](C(=O)O)C(C)C)[C@@H]2CCN=C(N)N2)[C@@H](OC(=O)CCCCCCC(C)C)C(C)C)C(=O)O)O[C@H](CN)[C@H]1O [muraymycin B2]
Km (Mur15 [6]): 930 µM | kcat (Mur15 [6]): 0.108 ± 0.0083 s⁻¹ | drop in catalytic efficiency when compared with 3 (Mur15 [6]; with respect to muraymycin B2, saturating αKG): ~ 2 -fold | Mur15-catalyzed hydroxylation (substrate conversion) (Mur15 [2]): mass consistent with a mono-hydroxylated product

CO[C@H]1[C@H](O[C@H]([C@H]2O[C@@H](n3ccc(=O)[nH]c3=O)[C@H](O)[C@@H]2O)[C@H](NCCCNC(=O)[C@H](CC(C)C)NC(=O)[C@@H](NC(=O)N[C@H](C(=O)O)C(C)C)[C@@H]2CCN=C(N)N2)C(=O)O)O[C@H](CN)[C@H]1O [compound 3, muraymycin D1]
Km (Mur15 [6]): 600 ± 100 µM | kcat (Mur15 [6]): 0.167 ± 0.017 s⁻¹ | total turnover number (TTN) (Mur15 [6]; with native substrate (3) or unnatural substrate (muraymycin B), estimated): ≥ 800 | Mur15-catalyzed hydroxylation (substrate conversion) (Mur15 [2]): a new peak with a mass corresponding to mono-hydroxylated 3

CSCC[C@H](N)C(=O)O [L-Met]
A domain activation by AnpE orthologs (AnpE orthologs [1]): highest activity | A domain activation by AnpF orthologs (AnpF orthologs): slight preference

N=C(N)NCCC[C@H](NC(=O)NC(Cc1ccccc1)C(=O)O)C(=O)O (stereo partly drawn) [compound 11, L-Phe-(C=O)-L-Arg]
conversion by AnpI (AnpI): No product was observed

N[C@@H](Cc1c[nH]c2ccccc12)C(=O)O [L-Trp]
A domain activation by AnpF orthologs (AnpF orthologs): no activity

CO[C@H]1[C@H](O[C@H]([C@H]2O[C@@H](n3ccc(=O)[nH]c3=O)[C@H](O)[C@@H]2O)[C@H](NCCCNC(=O)[C@@H](NC(=O)[C@@H](NC(=O)N[C@H](C(=O)O)C(C)C)[C@@H]2CCN=C(N)N2)[C@@H](OC(=O)CCCCC(C)C)C(C)C)C(=O)O)O[C@H](CN)[C@H]1O [muraymycin B6]
Mur15-catalyzed hydroxylation (substrate conversion) (Mur15 [2]): mass consistent with a mono-hydroxylated product

CC(=O)N[C@@H](CC(C)C)C(=O)O [N-acetyl-L-Leu]
conversion by SadA to hydroxylated product (SadA): hydroxylated product with (2S,3R)-stereochemical configuration
